Assays:
[1] = Drug reactivity against cysteamine in pH 7.4 PBS buffer assessed as half life at 250 uM measured up to 72 hrs by HPLC-MS/MS analysis; format: ADME; conditions: PBS buffer with cysteamine (thiol reactivity)
How it was run: (§1)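 Fragment (500 µM in PBS pH 7.4 with 10% acetonitrile and 200 µM indoprofen internal standard) was mixed 1:1 with 10 mM thiol surrogate in PBS. Final concentrations were 250 µM fragment, 5 mM thiol, 100 µM indoprofen and 5% acetonitrile, giving pseudo-first-order conditions. HPLC sampling at 0, 1, 2, 4, 8, 12, 24, 48 and 72 h.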

[2] = Drug reactivity against N-bezoyl-cysteamine in pH 7.4 PBS buffer assessed as half life at 250 uM measured up to 72 hrs by HPLC analysis; format: ADME; conditions: PBS buffer with N-benzoyl-cysteamine (thiol reactivity); how it was run: as §1
[3] = Drug reactivity against cysteine in pH 7.4 PBS buffer assessed as half life at 250 uM measured up to 72 hrs by HPLC-MS/MS analysis; format: ADME; conditions: PBS buffer with cysteine (thiol reactivity); how it was run: as §1
[4] = Drug reactivity against N-acetyl-cysteine in pH 7.4 PBS buffer assessed as half life at 250 uM measured up to 72 hrs by HPLC-MS analysis; format: ADME; conditions: PBS buffer with N-acetyl-cysteine (thiol reactivity); how it was run: as §1
[5] = Drug reactivity against N-benzoyl-cysteine in pH 7.4 PBS buffer assessed as half life at 250 uM measured up to 72 hrs by HPLC-MS analysis; format: ADME; conditions: PBS buffer with N-benzoyl-cysteine (thiol reactivity); how it was run: as §1
[6] = Drug reactivity against glutathione in pH 7.4 PBS buffer assessed as half life at 250 uM measured up to 72 hrs by HPLC analysis; format: ADME; conditions: PBS buffer with glutathione (thiol reactivity); how it was run: as §1
[7] = Drug reactivity against N-benzoyl-glutathione in pH 7.4 PBS buffer assessed as half life at 250 uM measured up to 72 hrs by HPLC-MS/MS analysis; format: ADME; conditions: PBS buffer with N-benzoyl-glutathione (thiol reactivity); how it was run: as §1
[8] = Solubility of the compound in pH 7.4 PBS buffer; format: physicochemical
How it was run: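 Solubility was judged by eye as the absence of precipitation during the thiol reactivity incubations. Conditions were 250 µM fragment in PBS pH 7.4 with 5% acetonitrile, over up to 72 h.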

| Structure (SMILES) | half-life at 250 µM [1] [min] | half-life at 250 µM [2] [min] | half-life at 250 µM [3] [min] | half-life at 250 µM [4] [h] | half-life at 250 µM [5] [min] | half-life at 250 µM [6] [min] | half-life at 250 µM [7] [h] | solubility [8] |
| --- | --- | --- | --- | --- | --- | --- | --- | --- |
| FC(F)(F)c1cc(S)cc(C(F)(F)F)c1 | > 3000 | > 3000 | > 3000 | 33 | > 3000 | 1890 | 11.2 | Soluble |
| Fc1cc(C(F)(F)F)cc(C(F)(F)F)c1 | > 3000 | > 3000 | > 3000 | > 50 | > 3000 |  | > 50 | Soluble |
| C=CC(=O)Oc1cc(C(F)(F)F)cc(C(F)(F)F)c1 | < 1.02 | < 1.02 | < 1.02 | < 0.017 | < 1.02 | < 1.02 | < 0.017 | Soluble |
| FC(F)(F)c1cc(N=C=S)cc(C(F)(F)F)c1 | < 1.02 | < 1.02 | < 1.02 | < 0.017 | 1.02 | < 1.02 | < 0.017 | Soluble |
| O=C(CBr)c1cc(C(F)(F)F)cc(C(F)(F)F)c1 | < 1.02 | < 1.02 | < 1.02 | < 0.017 | < 1.02 | < 1.02 | < 0.017 | Soluble |

— ChEMBL document CHEMBL4627297, “Comparative reactivity analysis of small-molecule thiol surrogates” (Bioorg Med Chem, 2020)
